Target: Cytochrome P450 3A4 (Homo sapiens, UniProt P08684)
Sequence (P08684 whole entry): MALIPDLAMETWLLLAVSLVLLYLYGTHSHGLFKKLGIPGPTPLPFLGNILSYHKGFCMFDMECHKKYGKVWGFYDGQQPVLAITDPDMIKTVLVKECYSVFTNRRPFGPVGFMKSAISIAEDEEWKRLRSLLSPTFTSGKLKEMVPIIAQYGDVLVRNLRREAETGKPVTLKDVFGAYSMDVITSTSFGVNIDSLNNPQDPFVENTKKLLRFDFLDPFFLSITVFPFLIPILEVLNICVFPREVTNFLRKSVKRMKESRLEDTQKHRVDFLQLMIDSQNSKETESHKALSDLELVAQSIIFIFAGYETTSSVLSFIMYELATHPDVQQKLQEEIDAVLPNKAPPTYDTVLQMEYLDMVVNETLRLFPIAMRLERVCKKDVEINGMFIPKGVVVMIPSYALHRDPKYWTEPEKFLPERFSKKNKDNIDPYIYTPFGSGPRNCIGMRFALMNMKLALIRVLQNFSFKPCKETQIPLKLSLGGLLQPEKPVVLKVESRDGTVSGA
Assay: Inhibition of CYP3A4 in human liver microsomes using testosterone as substrate preincubated for 30 mins followed by substrate/NADPH addition measured after 10 mins by LC-MS/MS analysis
Format: ADME
Settings: not given
`Cc1nc(N2C[C@H]3C(=O)N(C)C(=N)N[C@@]3(c3cc(-c4cccc(C#N)c4)cs3)C2)ncc1F` showed an IC50 of 600 nM. `CN1C(=N)N[C@@]2(c3cc(-c4cccc(C#N)c4)cs3)CN(c3ncc(F)c(N4CCCC4)n3)C[C@H]2C1=O` showed an IC50 greater than 30000 nM. Compound `CN1C(=N)N[C@@]2(c3cc(-c4cc(F)cc(F)c4)cs3)CN(c3ncc(F)cn3)C[C@H]2C1=O` has an IC50 of 1000 nM. For `CN1C(=O)[C@@H]2CN(c3ccc(F)cc3)C[C@]2(c2cc(-c3cccc(C#N)c3)cs2)N=C1N`, the IC50 was greater than 30000 nM. Compound `CN1C(=O)[C@@H]2CN(c3ncccn3)C[C@]2(c2cc(-c3cccc(C#N)c3)cs2)N=C1N` has an IC50 greater than 30000 nM. For `CN1C(=N)N[C@@]2(c3cc(-c4ccc(F)c(C#N)c4)cs3)CN(c3ncc(F)cn3)C[C@H]2C1=O`, the IC50 was 5700 nM. Compound `CCCOc1nc(N2C[C@H]3C(=O)N(C)C(=N)N[C@@]3(c3cc(-c4cccc(C#N)c4)cs3)C2)ncc1F` has an IC50 of 1200 nM. With `CN1C(=N)N[C@@]2(c3cc(-c4cccc(Cl)c4)cs3)CN(c3ncc(F)cn3)C[C@H]2C1=O` the IC50 was 1200 nM. For `CCc1nc(N2C[C@H]3C(=O)N(C)C(=N)N[C@@]3(c3cc(-c4cccc(C#N)c4)cs3)C2)ncc1F`, the IC50 was 900 nM. `CN1C(=N)N[C@@]2(c3cc(-c4ccc(Cl)c(C#N)c4)cs3)CN(c3ncc(F)cn3)C[C@H]2C1=O` gave an IC50 of 5500 nM. For `CN1C(=N)N[C@@]2(c3cc(Br)cs3)CN(c3ncc(F)cn3)C[C@H]2C1=O`, the IC50 was 900 nM. For `CCOc1nc(N2C[C@H]3C(=O)N(C)C(=N)N[C@@]3(c3cc(-c4cccc(C#N)c4)cs3)C2)ncc1F`, the IC50 was 700 nM. In the case of `COc1nc(N2C[C@H]3C(=O)N(C)C(=N)N[C@@]3(c3cc(-c4cccc(C#N)c4)cs3)C2)nc(C)c1F`, the IC50 is reported as 11000 nM. Compound `CN1C(=N)N[C@@]2(c3cc(-c4cc(F)cc(C#N)c4)cs3)CN(c3ncc(F)cn3)C[C@H]2C1=O` has an IC50 of 1600 nM. Work on `COc1cc(C#N)cc(-c2csc([C@]34CN(c5ncc(F)cn5)C[C@H]3C(=O)N(C)C(=N)N4)c2)c1` yielded an IC50 of 1600 nM. `CN1C(=N)N[C@@]2(c3cc(-c4cccc(C#N)c4)cs3)CN(c3ncc(F)c(N4CCOCC4)n3)C[C@H]2C1=O` showed an IC50 greater than 30000 nM.

Tested on: Rattus norvegicus
Assay: Anti-alzheimer activity in rat assessed as reduction in amyloid beta40 levels in cerebrospinal fluid at 10 mg/kg, po relative to control
Format: functional
Design: scale not given: the % may be the effect or the level left
Settings: not given
`Cc1nc(N2C[C@H]3C(=O)N(C)C(=N)N[C@@]3(c3cc(-c4cccc(C#N)c4)cs3)C2)ncc1F` gave an Activity of 38%. `CN1C(=N)N[C@@]2(c3cc(-c4cccc(C#N)c4)cs3)CN(c3ncc(F)c(N4CCCC4)n3)C[C@H]2C1=O` gave an Activity of 2%. With `CCc1nc(N2C[C@H]3C(=O)N(C)C(=N)N[C@@]3(c3cc(-c4cccc(C#N)c4)cs3)C2)ncc1F` the Activity was 49%. For `Cc1nc(N2C[C@H]3C(=O)N(C)C(=N)N[C@@]3(c3cc(-c4cccc(C#N)c4)cs3)C2)nc(C)c1F`, the Activity was 54%. In the case of `CN1C(=N)N[C@@]2(c3cc(-c4cccc(C#N)c4)cs3)CN(c3ncc(F)c(N4CCOCC4)n3)C[C@H]2C1=O`, the Activity is reported as 17%.

Tested on: Rattus norvegicus
Assay: Anti-alzheimer activity in rat assessed as reduction in amyloid beta40 levels in cerebrospinal fluid at 30 mg/kg, po relative to control
Format: functional
Design: scale not given: the % may be the effect or the level left
Settings: not given
`COc1nc(N2C[C@H]3C(=O)N(C)C(=N)N[C@@]3(c3cc(-c4cccc(C#N)c4)cs3)C2)ncc1F` showed an Activity of 45%. `CCCOc1nc(N2C[C@H]3C(=O)N(C)C(=N)N[C@@]3(c3cc(-c4cccc(C#N)c4)cs3)C2)ncc1F` showed an Activity of 12%. For `CCOc1nc(N2C[C@H]3C(=O)N(C)C(=N)N[C@@]3(c3cc(-c4cccc(C#N)c4)cs3)C2)ncc1F`, the Activity was 20%.

Tested on: not listed separately
Assay: AUC (0 to infinity) in Han Wistar rat at 10 mg/kg, po
Format: ADME, organism-based
Design: dose 10 mg/kg, route oral, time infinity
Settings: in vivo
Method in brief: (§1)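 Wistar Han rats received a single oral dose of 10 mg/kg. AUC(0-∞), Cmax and oral bioavailability (F%) were derived from this oral arm.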
For `Cc1nc(N2C[C@H]3C(=O)N(C)C(=N)N[C@@]3(c3cc(-c4cccc(C#N)c4)cs3)C2)nc(C)c1F`, the AUC(0-inf) was 34 µM·h.

Tested on: not listed separately
Assay: Cmax in Han Wistar rat at 10 mg/kg, po
Format: ADME, organism-based
Design: dose 10 mg/kg, route oral
Settings: in vivo
Method in brief: as §1
In the case of `Cc1nc(N2C[C@H]3C(=O)N(C)C(=N)N[C@@]3(c3cc(-c4cccc(C#N)c4)cs3)C2)nc(C)c1F`, the Cmax is reported as 5.8 µM.

Tested on: not listed separately
Assay: Oral bioavailability in Han Wistar rat at 10 mg/kg
Format: ADME, organism-based
Settings: in vivo
Method in brief: as §1
In the case of `Cc1nc(N2C[C@H]3C(=O)N(C)C(=N)N[C@@]3(c3cc(-c4cccc(C#N)c4)cs3)C2)nc(C)c1F`, the bioavailability is reported as 54%.

Tested on: not listed separately
Assay: Clearance in Han Wistar rat at 2 mg/kg, iv
Format: ADME, organism-based
Settings: in vivo
Method in brief: (§2)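 Same Wistar Han rat PK study, intravenous arm at 2 mg/kg. Clearance, Vd,ss and t1/2 were taken from the iv data.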
Work on `Cc1nc(N2C[C@H]3C(=O)N(C)C(=N)N[C@@]3(c3cc(-c4cccc(C#N)c4)cs3)C2)nc(C)c1F` yielded a clearance of 5.6 mL/min/kg.

Tested on: not listed separately
Assay: Volume of distribution at steady state in Han Wistar rat at 2 mg/kg, iv
Format: ADME, organism-based
Settings: in vivo, read-out: Vdss
Method in brief: as §2
For `Cc1nc(N2C[C@H]3C(=O)N(C)C(=N)N[C@@]3(c3cc(-c4cccc(C#N)c4)cs3)C2)nc(C)c1F`, the Vd was 1 L/kg.

Tested on: not listed separately
Assay: Half life in Han Wistar rat at 2 mg/kg, iv
Format: ADME, organism-based
Settings: in vivo
Method in brief: as §2
`Cc1nc(N2C[C@H]3C(=O)N(C)C(=N)N[C@@]3(c3cc(-c4cccc(C#N)c4)cs3)C2)nc(C)c1F` showed a half-life of 2.1 h.

Tested on: not listed separately
Assay: Protein binding in rat plasma
Format: ADME, cell-free
Settings: read-out: PPB (converted)
Work on `Cc1nc(N2C[C@H]3C(=O)N(C)C(=N)N[C@@]3(c3cc(-c4cccc(C#N)c4)cs3)C2)nc(C)c1F` yielded a fraction unbound of 0.003.

Target: Beta-secretase 1 (Homo sapiens, UniProt P56817)
Sequence (P56817 whole entry): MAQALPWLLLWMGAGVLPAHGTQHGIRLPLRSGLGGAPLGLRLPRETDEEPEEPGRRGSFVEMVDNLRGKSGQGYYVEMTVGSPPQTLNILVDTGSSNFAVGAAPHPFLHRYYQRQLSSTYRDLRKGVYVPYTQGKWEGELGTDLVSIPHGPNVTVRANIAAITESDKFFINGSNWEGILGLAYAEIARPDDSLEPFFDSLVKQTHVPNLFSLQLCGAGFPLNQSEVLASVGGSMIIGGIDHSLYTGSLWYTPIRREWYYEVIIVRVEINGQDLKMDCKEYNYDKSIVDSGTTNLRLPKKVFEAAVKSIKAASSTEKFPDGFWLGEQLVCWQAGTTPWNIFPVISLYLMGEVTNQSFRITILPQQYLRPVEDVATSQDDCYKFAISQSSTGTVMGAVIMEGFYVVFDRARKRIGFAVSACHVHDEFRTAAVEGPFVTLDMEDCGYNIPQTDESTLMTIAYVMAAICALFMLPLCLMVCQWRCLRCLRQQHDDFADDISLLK
Assay: Inhibition of purified human BACE1
Settings: not given
`Cc1nc(N2C[C@H]3C(=O)N(C)C(=N)N[C@@]3(c3cc(-c4cccc(C#N)c4)cs3)C2)ncc1F` showed a Ki of 0.7 nM. With `CN1C(=N)N[C@@]2(c3cc(-c4cccc(C#N)c4)cs3)CN(c3ncc(F)c(N4CCCC4)n3)C[C@H]2C1=O` the Ki was 3 nM. In the case of `CN1C(=N)N[C@@]2(c3cc(-c4cc(F)cc(F)c4)cs3)CN(c3ncc(F)cn3)C[C@H]2C1=O`, the Ki is reported as 10 nM. `CN1C(=N)N[C@@]2(c3cc(-c4ccc(F)c(C#N)c4)cs3)CN(c3ncc(F)cn3)C[C@H]2C1=O` gave a Ki of 4 nM. With `CCCOc1nc(N2C[C@H]3C(=O)N(C)C(=N)N[C@@]3(c3cc(-c4cccc(C#N)c4)cs3)C2)ncc1F` the Ki was 1 nM. With `CN1C(=N)N[C@@]2(c3cc(-c4cccc(Cl)c4)cs3)CN(c3ncc(F)cn3)C[C@H]2C1=O` the Ki was 1 nM. Compound `CCc1nc(N2C[C@H]3C(=O)N(C)C(=N)N[C@@]3(c3cc(-c4cccc(C#N)c4)cs3)C2)ncc1F` has a Ki of 1 nM. For `CN1C(=N)N[C@@]2(c3cc(-c4ccc(Cl)c(C#N)c4)cs3)CN(c3ncc(F)cn3)C[C@H]2C1=O`, the Ki was 10 nM. For `CN1C(=N)N[C@@]2(c3cc(Br)cs3)CN(c3ncc(F)cn3)C[C@H]2C1=O`, the Ki was 100 nM. `CCOc1nc(N2C[C@H]3C(=O)N(C)C(=N)N[C@@]3(c3cc(-c4cccc(C#N)c4)cs3)C2)ncc1F` showed a Ki of 1 nM. For `COc1nc(N2C[C@H]3C(=O)N(C)C(=N)N[C@@]3(c3cc(-c4cccc(C#N)c4)cs3)C2)nc(C)c1F`, the Ki was 0.7 nM. In the case of `Cc1nc(N2C[C@H]3C(=O)N(C)C(=N)N[C@@]3(c3cc(-c4cccc(C#N)c4)cs3)C2)nc(C)c1F`, the Ki is reported as 1 nM. Work on `CN1C(=N)N[C@@]2(c3cc(-c4cc(F)cc(C#N)c4)cs3)CN(c3ncc(F)cn3)C[C@H]2C1=O` yielded a Ki of 2 nM. For `COc1cc(C#N)cc(-c2csc([C@]34CN(c5ncc(F)cn5)C[C@H]3C(=O)N(C)C(=N)N4)c2)c1`, the Ki was 1 nM. `CN1C(=N)N[C@@]2(c3cc(-c4cccc(C#N)c4)cs3)CN(c3ncc(F)c(N4CCOCC4)n3)C[C@H]2C1=O` gave a Ki of 1 nM.

— ChEMBL document CHEMBL4266039, “Overcoming Time-Dependent Inhibition (TDI) of Cytochrome P450 3A4 (CYP3A4) Resulting from Bioactivation of a Fluoropyrimidine Moiety” (J Med Chem, 2018)
